According to ChEMBL document CHEMBL1143133, “Discovery of a dopamine D4 selective PET ligand candidate taking advantage of a click chemistry based REM linker” (Bioorg Med Chem Lett, 2008):

Assays:
[1] = biological target: D(1A) dopamine receptor (Sus scrofa, UniProt P50130); assay: Binding affinity to pig cortical membrane dopamine D1 receptor
Outline: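 Porcine D1 receptor binding: displacement of [³H]SCH23390, screened with test compound at 10 μM, 100 nM and 1 nM. Ki (nM) is the mean of 2–4 experiments, each in triplicate.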

[2] = Binding affinity to pig cortical membrane 5HT1A receptor; set-up: species or system Sus scrofa
Outline: (§1)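 Porcine cortical membranes with selective radioligands: [³H]8-OH-DPAT or [³H][…] for 5-HT1A, [³H]ketanserin for 5-HT2, and [³H]prazosin for α1. Ki (nM) is the mean of 2–4 experiments, each in triplicate.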

[3] = Displacement of [3H]prazosin from pig cortical membrane adrenergic alpha-1 receptor; set-up: species or system Sus scrofa; outline: as §1
[4] = biological target: 5-hydroxytryptamine receptor 2A (Sus scrofa, UniProt P50129); assay: Displacement of [3H]ketanserin from pig cortical membrane 5HT2 receptor; outline: as §1
[5] = biological target: T1, D(2) dopamine receptor (Homo sapiens, UniProt P14416); assay: Binding affinity to human dopamine D2 long receptor
Outline: (§2)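 Competition radioligand binding at human dopamine receptors: displacement of [³H]spiperone from D2long, D3 and D4.4, screened with test compound at 10 μM, 100 nM and 1 nM. Ki values in nM are means of 2–4 experiments, each run in triplicate.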

[6] = biological target: T2, D(3) dopamine receptor (Homo sapiens, UniProt P35462); assay: Binding affinity to human D3 receptor; outline: as §2
[7] = biological target: T3, D(4) dopamine receptor (Homo sapiens, UniProt P21917); assay: Binding affinity to human dopamine D4.4 receptor; outline: as §2
T3 sequence (P21917 whole entry): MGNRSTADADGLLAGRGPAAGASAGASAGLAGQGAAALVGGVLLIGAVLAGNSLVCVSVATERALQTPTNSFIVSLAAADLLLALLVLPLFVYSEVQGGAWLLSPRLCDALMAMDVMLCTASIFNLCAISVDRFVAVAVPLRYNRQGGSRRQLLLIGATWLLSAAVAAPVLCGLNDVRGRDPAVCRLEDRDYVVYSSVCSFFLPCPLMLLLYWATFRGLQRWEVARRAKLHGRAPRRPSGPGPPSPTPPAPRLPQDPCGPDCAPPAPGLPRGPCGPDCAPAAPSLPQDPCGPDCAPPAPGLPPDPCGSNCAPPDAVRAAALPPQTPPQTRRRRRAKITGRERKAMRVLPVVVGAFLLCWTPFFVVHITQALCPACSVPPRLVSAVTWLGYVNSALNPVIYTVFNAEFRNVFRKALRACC

[8] = species: Homo sapiens; assay: Selectivity for human dopamine D4 receptor over human dopamine D2 receptor
[9] = biological target: T1, D(2) dopamine receptor; assay: Displacement of [3H][…] from human cloned dopamine D2 long receptor at 100 uM
[10] = biological target: T2, D(3) dopamine receptor; assay: Displacement of [3H]spiperone from human cloned dopamine D3 receptor at 100 uM
[11] = biological target: T4, D(4) dopamine receptor (Homo sapiens) (UniProt P21917); assay: Displacement of [3H]spiperone from human cloned dopamine D4 receptor at 100 uM
T4 sequence (whole entry): T3 sequence (P21917 whole entry)

[12] = biological target: Dopamine receptors; D3 & D4 (Homo sapiens) (UniProt P35462+P21917); assay: Selectivity for human dopamine D4 receptor over human dopamine D3 receptor
[13] = Distribution coefficient, log D at pH 7.4; type: physicochemical; details: octanol/water
Outline: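 Lipophilicity determined on the ¹⁸F-labelled radioligand as logD at pH 7.4, n = 6.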

[14] = Stability in human serum at 90 mins; type: ADME, cell-free; details: read-out: Stability
Outline: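 The ¹⁸F-labelled radioligand was incubated in human serum for 90 min, and intact tracer was quantified by radio-HPLC.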

Sequence of 5-hydroxytryptamine receptor 2A (P50129 whole entry): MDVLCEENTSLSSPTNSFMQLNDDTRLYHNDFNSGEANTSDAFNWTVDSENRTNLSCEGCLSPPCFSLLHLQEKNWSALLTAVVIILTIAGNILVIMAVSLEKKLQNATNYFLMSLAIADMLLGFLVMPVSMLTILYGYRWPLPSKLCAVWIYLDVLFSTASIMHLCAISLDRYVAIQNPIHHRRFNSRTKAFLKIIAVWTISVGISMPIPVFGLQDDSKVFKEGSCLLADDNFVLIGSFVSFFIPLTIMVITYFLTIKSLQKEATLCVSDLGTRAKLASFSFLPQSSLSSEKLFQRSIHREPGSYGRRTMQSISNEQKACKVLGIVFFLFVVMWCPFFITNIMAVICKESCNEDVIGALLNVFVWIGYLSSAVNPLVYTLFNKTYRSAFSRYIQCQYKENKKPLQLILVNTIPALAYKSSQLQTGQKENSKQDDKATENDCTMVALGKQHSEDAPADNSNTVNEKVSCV
Sequence of D(1A) dopamine receptor (P50130 whole entry): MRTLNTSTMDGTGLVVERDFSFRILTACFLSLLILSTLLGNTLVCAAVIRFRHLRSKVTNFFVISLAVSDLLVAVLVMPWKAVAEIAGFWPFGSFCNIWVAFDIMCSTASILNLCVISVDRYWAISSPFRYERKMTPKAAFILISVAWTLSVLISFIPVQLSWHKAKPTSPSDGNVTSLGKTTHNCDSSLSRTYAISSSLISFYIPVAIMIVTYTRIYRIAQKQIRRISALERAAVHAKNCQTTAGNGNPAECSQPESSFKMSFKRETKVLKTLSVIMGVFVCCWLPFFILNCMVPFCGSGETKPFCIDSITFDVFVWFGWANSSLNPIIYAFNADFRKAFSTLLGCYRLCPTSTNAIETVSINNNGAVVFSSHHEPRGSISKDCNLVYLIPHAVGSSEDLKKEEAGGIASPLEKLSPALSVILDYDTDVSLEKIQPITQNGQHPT
T1 sequence (P14416 whole entry): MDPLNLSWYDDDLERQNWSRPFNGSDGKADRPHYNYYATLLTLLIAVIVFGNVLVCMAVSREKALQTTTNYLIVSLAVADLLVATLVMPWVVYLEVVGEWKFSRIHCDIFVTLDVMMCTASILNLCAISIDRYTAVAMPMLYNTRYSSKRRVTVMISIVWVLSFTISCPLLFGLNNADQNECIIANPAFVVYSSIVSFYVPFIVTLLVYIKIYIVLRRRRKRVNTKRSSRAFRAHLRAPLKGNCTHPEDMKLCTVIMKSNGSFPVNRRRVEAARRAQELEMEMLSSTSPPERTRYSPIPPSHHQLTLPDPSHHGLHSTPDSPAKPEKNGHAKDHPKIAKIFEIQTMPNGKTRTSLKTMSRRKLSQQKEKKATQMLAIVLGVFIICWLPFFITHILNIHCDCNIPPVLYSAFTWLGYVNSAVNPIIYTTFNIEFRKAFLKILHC
T2 sequence (P35462 whole entry): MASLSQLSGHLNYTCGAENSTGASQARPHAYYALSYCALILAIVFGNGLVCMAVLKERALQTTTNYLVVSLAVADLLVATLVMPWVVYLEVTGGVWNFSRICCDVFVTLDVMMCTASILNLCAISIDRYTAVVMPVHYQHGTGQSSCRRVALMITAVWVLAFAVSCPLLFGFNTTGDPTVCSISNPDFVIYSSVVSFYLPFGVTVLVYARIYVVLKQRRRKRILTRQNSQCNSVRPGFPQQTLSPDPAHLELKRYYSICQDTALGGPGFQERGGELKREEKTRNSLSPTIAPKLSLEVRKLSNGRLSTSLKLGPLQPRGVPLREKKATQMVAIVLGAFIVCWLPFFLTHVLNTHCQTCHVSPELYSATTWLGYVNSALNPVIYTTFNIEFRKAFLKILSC
Sequence of Dopamine receptors; D3 & D4 (Homo sapiens) (P35462 whole entry, looked up, one chain of several): as the sequence (P35462 whole entry) above

SMILES	Ki [1] [nM]	Ki [3] [nM]	Ki [4] [nM]	Activity [9] [%]	Activity [10] [%]	Activity [11] [%]	also measured
FCCOc1cccc(CN2CCN(c3ccc(Cl)cc3)CC2)c1	5100	190	980	–	–	–	Ki [2]: 3300 nM; Ki [5]: 590 nM; Ki [6]: 1100 nM; Ki [7]: 82 nM
Clc1ccc(N2CCN(Cc3cc4ccccn4n3)CC2)cc1	5500	270	900	–	–	–	Ki [2]: 1700 nM
FCCOc1ccc(CN2CCN(c3ccc(Cl)cc3)CC2)cc1	1400	160	1800	–	–	–	Ki [2]: 5200 nM; Ki [5]: 1100 nM; Ki [6]: 1100 nM; Ki [7]: 50 nM
COc1cc(CN2CCN(c3ccc(Cl)cc3)CC2)ccc1OCCF	5700	18	850	–	–	–	Ki [2]: 18000 nM; Ki [5]: 21000 nM; Ki [6]: 4900 nM; Ki [7]: 12 nM; Ratio Ki [8]: 1750
N#Cc1ccc(CN2CCN(c3ccccc3Cl)CC2)cc1	–	–	–	2	2	73	–
COc1cccc(N2CCN(Cc3ccccc3Br)CC2)c1	–	–	–	2	-0	4	–
COc1cccc(CN2CCN(c3ccc(F)cc3)CC2)c1	–	–	–	2	-0	18	–
Clc1ccc(N2CCN(Cc3ccccc3Br)CC2)cc1Cl	–	–	–	10	14	-0	–
COc1cc(CN2CCN(c3ccccc3OC)CC2)c(OCCF)cc1OC	6800	13	280	–	–	–	Ki [2]: 100 nM; Ki [5]: 94 nM; Ki [6]: 330 nM; Ki [7]: 1.3 nM
COc1cc(CN2CCN(c3ccccc3OC)CC2)ccc1OCCF	5400	21	2100	–	–	–	Ki [2]: 100 nM; Ki [5]: 310 nM; Ki [6]: 1100 nM; Ki [7]: 1.8 nM
COc1ccccc1N1CCN(Cc2ccccc2Br)CC1	–	–	–	9	21	44	–
COc1ccccc1N1CCN(Cc2cccc(OCCF)c2)CC1	5200	36	1900	–	–	–	Ki [2]: 32 nM; Ki [5]: 57 nM; Ki [6]: 270 nM; Ki [7]: 1.6 nM
N#Cc1ccc(CN2CCN(c3ccc(F)cc3)CC2)cc1	–	–	–	-0	15	47	–
COc1cccc(CN2CCN(c3cccc(OC)c3)CC2)c1	–	–	–	-0	9	46	–
N#Cc1ccc(CN2CCN(c3ccc(Cl)c(Cl)c3)CC2)cc1	–	–	–	-0	-0	91	–
Clc1ccccc1N1CCN(Cc2ccccc2Br)CC1	–	–	–	-0	4	9	–
COc1cccc(CN2CCN(c3ccccc3OC)CC2)c1	–	–	–	6	39	26	–
COc1ccccc1N1CCN(Cc2ccc(OCCF)cc2)CC1	3400	47	5400	–	–	–	Ki [5]: 120 nM; Ki [6]: 77 nM; Ki [7]: 3.7 nM
COc1cc(CN2CCN(c3ccc(Cl)cc3)CC2)c(OCCF)cc1OC	3500	4.4	100	–	–	–	Ki [2]: 2800 nM; Ki [5]: 760 nM; Ki [6]: 3900 nM; Ki [7]: 1.7 nM; Ratio Ki [8]: 450; Ratio Ki [12]: 2300
Cc1ccc(N2CCN(Cc3ccc(C#N)cc3)CC2)cc1	–	–	–	-0	4	59	–
COc1cccc(CN2CCN(c3ccccc3Cl)CC2)c1	–	–	–	4	13	55	–
COc1cccc(N2CCN(Cc3ccc(C#N)cc3)CC2)c1	–	–	–	2	6	69	–
COc1ccccc1N1CCN(Cc2ccc(C#N)cc2)CC1	–	–	–	4	5	82	–
COc1cccc(CN2CCN(c3ccc(C)cc3)CC2)c1	–	–	–	6	39	45	–
Cc1ccc(N2CCN(Cc3ccccc3Br)CC2)cc1	–	–	–	6	16	7	–
COc1cc(CN2CCN(c3ccc(Cl)cc3)CC2)c(OCC[18F])cc1OC	–	–	–	–	–	–	logD [13]: 2.8; remaining at 1.5 h [14]: > 95%
COc1cccc(CN2CCN(c3ccc(Cl)c(Cl)c3)CC2)c1	–	–	–	9	2	92	–
Fc1ccc(N2CCN(Cc3ccccc3Br)CC2)cc1	–	–	–	1	1	4	–
